Laboratory results as given in ChEMBL document CHEMBL4414626, “Structure-Guided Enhancement of Selectivity of Chemical Probe Inhibitors Targeting Bacterial Seryl-tRNA Synthetase” (J Med Chem, 2019).
The source made the active and inactive calls. The rule behind the calls is not given here.

Key:
Staphylococcus aureus = experiment: Antibacterial activity against Staphylococcus aureus ATCC 25923 assessed as reduction in bacterial growth incubated for 18 to 20 hrs by broth microdilution assay; assay type: functional
Escherichia coli = experiment: Antibacterial activity against Escherichia coli ATCC 25922 assessed as reduction in bacterial growth incubated for 18 to 20 hrs by broth microdilution assay; assay type: functional
Serine--tRNA ligase [1] = molecular target: T1, Serine--tRNA ligase (Escherichia coli (strain K12), UniProt P0A8L1); experiment: Binding affinity to C-terminal His10-tagged Escherichia coli B ER2560 SerRS expressed in Lemo21(DE3) SerRS assessed as affinity constant for second binding site by isothermal titration calorimetry
T1 sequence (P0A8L1 whole entry): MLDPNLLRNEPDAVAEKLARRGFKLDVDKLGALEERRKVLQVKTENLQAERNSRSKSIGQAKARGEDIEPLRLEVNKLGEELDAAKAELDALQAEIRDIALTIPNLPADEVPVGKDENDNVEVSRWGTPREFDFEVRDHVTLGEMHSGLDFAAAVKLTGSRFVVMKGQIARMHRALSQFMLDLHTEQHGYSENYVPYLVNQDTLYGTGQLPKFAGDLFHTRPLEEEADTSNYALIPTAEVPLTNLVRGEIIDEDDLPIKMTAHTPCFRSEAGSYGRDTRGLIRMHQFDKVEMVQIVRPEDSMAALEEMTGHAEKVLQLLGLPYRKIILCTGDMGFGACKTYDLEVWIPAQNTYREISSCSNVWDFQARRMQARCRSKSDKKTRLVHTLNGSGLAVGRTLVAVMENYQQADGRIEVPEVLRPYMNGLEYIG

Serine--tRNA ligase [2] = molecular target: T1, Serine--tRNA ligase; experiment: Binding affinity to C-terminal His10-tagged Escherichia coli B ER2560 SerRS expressed in Lemo21(DE3) SerRS assessed as affinity constant for first binding site by isothermal titration calorimetry
Serine--tRNA ligase [3] = molecular target: T1, Serine--tRNA ligase; experiment: Binding affinity to C-terminal His10-tagged Escherichia coli B ER2560 SerRS expressed in Lemo21(DE3) SerRS assessed as dissociation constant by isothermal titration calorimetry
[4] = Solubility of the compound in HEPES buffer in presence of human N-terminal polyHis-tagged SerRS expressed in Escherichia coli BL21 (DE3) at 1000 uM; assay type: physicochemical
[5] = molecular target: Serine--tRNA ligase (Escherichia coli (strain K12)) (UniProt P0A8L1); experiment: Binding affinity to C-terminal His10-tagged Escherichia coli B ER2560 SerRS expressed in Lemo21(DE3) SerRS assessed as binding stoichiometry at 2:1 ratio of compound to protein by isothermal titration calorimetry
Serine--tRNA ligase (Escherichia coli (strain K12)), sequence (P0A8L1 whole entry, looked up): as the sequence (P0A8L1 whole entry) above
How it was run: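 E. coli SerRS was purified by gel filtration and dialysed overnight at 4 °C into 20 mM Tris-HCl pH 7.5, 200 mM NaCl. Ligands were made up in the same buffer and all solutions degassed. ITC ran at 25 °C: 7 µM protein in the cell was titrated with 140 µM ligand by 2 µl then 26 × 10 µl injections (20 s each, 120 s apart). Stoichiometry N came from iterative isotherm fitting; runs were in triplicate.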

Serine--tRNA ligase [6] = molecular target: Serine--tRNA ligase (Staphylococcus aureus (strain NCTC 8325 / PS 47), UniProt P95689); experiment: Inhibition of C-terminal His10-tagged Staphylococcus aureus seg50 SerRS expressed in Lemo21(DE3) using Ap4A as substrate in presence of serine by leuconostoc mesenteroides hexokinase/glucose 6-Phosphate dehydrogenase coupled UV-visible spectrophotometry
Serine--tRNA ligase (Staphylococcus aureus (strain NCTC 8325 / PS 47), UniProt P95689), sequence (P95689 whole entry): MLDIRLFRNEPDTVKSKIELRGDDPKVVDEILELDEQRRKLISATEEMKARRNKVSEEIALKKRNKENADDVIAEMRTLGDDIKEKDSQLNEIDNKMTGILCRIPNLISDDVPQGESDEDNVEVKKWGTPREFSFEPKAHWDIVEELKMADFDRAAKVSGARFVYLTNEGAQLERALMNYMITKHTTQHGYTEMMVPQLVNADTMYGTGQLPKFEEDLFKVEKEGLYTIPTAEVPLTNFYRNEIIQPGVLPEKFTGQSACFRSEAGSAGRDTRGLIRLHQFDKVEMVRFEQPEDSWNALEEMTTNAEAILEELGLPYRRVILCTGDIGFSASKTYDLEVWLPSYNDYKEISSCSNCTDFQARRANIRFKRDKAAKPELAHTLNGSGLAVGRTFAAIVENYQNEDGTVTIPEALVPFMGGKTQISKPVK
How it was run: (§1)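 Continuous coupled spectrophotometric assay of the adenylate formation step with thrombin-cleaved, gel-filtered SerRS. Buffer is 50 mM HEPES pH 7.6 with 10 mM MgCl2, 50 mM KCl, 1 mM DTT and 10% DMSO. It also holds 10 mM glucose, 0.5 mM NADP+, yeast hexokinase and L. mesenteroides G6PDH. IC50 by non-linear regression.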

Serine--tRNA ligase [7] = molecular target: T1, Serine--tRNA ligase; experiment: Inhibition of C-terminal His10-tagged Escherichia coli B ER2560 SerRS expressed in Lemo21(DE3) using Ap4A as substrate in presence of serine by leuconostoc mesenteroides hexokinase/glucose 6-Phosphate dehydrogenase coupled UV-visible spectrophotometry; how it was run: as §1
[8] = Selectivity index, ratio of IC50 for human N-terminal polyHis-tagged SerRS expressed in Escherichia coli BL21 (DE3) to IC50 for C-terminal His10-tagged Escherichia coli B ER2560 SerRS expressed in Lemo21(DE3)
[9] = Selectivity index, ratio of IC50 for human N-terminal polyHis-tagged SerRS expressed in Escherichia coli BL21 (DE3) to IC50 for C-terminal His10-tagged Staphylococcus aureus seg50 SerRS expressed in Lemo21(DE3)

Question: With `C/C=C/c1nc(N)c2ncn([C@@H]3O[C@H](COS(=O)(=O)NC(=O)[C@@H](N)CO)[C@@H](O)[C@H]3O)c2n1` as the molecule, how does the MIC (Staphylococcus aureus) read?
Answer: > 256 µg/mL

Question: What about the MIC (Escherichia coli) of the same molecule?
Answer: > 256 µg/mL

Question: With `Nc1nc(-c2cccnc2)nc2c1ncn2[C@@H]1O[C@H](COS(=O)(=O)NC(=O)[C@@H](N)CO)[C@@H](O)[C@H]1O` as the molecule, how does the MIC (Staphylococcus aureus) read?
Answer: > 256 µg/mL

Question: What about the Kd (Serine--tRNA ligase [1]) of the same molecule?
Answer: 1.92 µM

Question: And the MIC (Escherichia coli)?
Answer: > 256 µg/mL

Question: And the Kd (Serine--tRNA ligase [2])?
Answer: 0.29 µM

Question: And the Kd (Serine--tRNA ligase [3])?
Answer: 0.29 to 1.92 µM

Question: What about the solubility [4] of the same molecule?
Answer: Insoluble

Question: What about the Activity [5] of the same molecule?
Answer: Active

Question: Which IC50 (Serine--tRNA ligase [6]) does the source give for `CC1(C)O[C@@H]2[C@H](O1)[C@@H](CO)O[C@H]2n1cnc2c(N)nc(I)nc21` here?
Answer: 231 µM

Question: And the IC50 (Serine--tRNA ligase [7])?
Answer: 285 µM

Question: With `Nc1nc(I)nc2c1ncn2[C@@H]1O[C@H](COS(=O)(=O)NC(=O)[C@@H](N)CO)[C@@H](O)[C@H]1O` as the molecule, how does the MIC (Staphylococcus aureus) read?
Answer: > 256 µg/mL

Question: And the MIC (Escherichia coli)?
Answer: > 256 µg/mL

Question: Which MIC (Staphylococcus aureus) does the source give for `Nc1nc(-c2ccco2)nc2c1ncn2[C@@H]1O[C@H](COS(=O)(=O)NC(=O)[C@@H](N)CO)[C@@H](O)[C@H]1O` here?
Answer: > 256 µg/mL

Question: What about the MIC (Escherichia coli) of the same molecule?
Answer: > 256 µg/mL

Question: With `Nc1nc(-c2ccccc2)nc2c1ncn2[C@@H]1O[C@H](COS(=O)(=O)NC(=O)[C@@H](N)CO)[C@@H](O)[C@H]1O` as the molecule, how does the MIC (Staphylococcus aureus) read?
Answer: > 256 µg/mL

Question: And the MIC (Escherichia coli)?
Answer: > 256 µg/mL

Question: Which MIC (Staphylococcus aureus) does the source give for `Nc1ncnc2c1ncn2[C@@H]1O[C@H](COS(=O)(=O)NC(=O)[C@@H](N)CO)[C@@H](O)[C@H]1O` here?
Answer: > 256 µg/mL

Question: And the MIC (Escherichia coli)?
Answer: > 256 µg/mL

Question: What about the Kd (Serine--tRNA ligase [3]) of the same molecule?
Answer: 0.00127 µM

Question: What about the Ratio IC50 [8] of the same molecule?
Answer: 10

Question: And the Ratio IC50 [9]?
Answer: 10

Question: And the Activity [5]?
Answer: Active

Question: Which MIC (Staphylococcus aureus) does the source give for `Nc1nc(-c2ccsc2)nc2c1ncn2[C@@H]1O[C@H](COS(=O)(=O)NC(=O)[C@@H](N)CO)[C@@H](O)[C@H]1O` here?
Answer: > 256 µg/mL

Question: And the MIC (Escherichia coli)?
Answer: > 256 µg/mL

Question: What about the solubility [4] of the same molecule?
Answer: Insoluble

Question: Which results are given for `Nc1nc(Cl)nc2c1ncn2[C@@H]1O[C@H](COS(=O)(=O)NC(=O)[C@@H](N)CO)[C@@H](O)[C@H]1O`?
Answer: MIC (Staphylococcus aureus): > 256 µg/mL; MIC (Escherichia coli): > 256 µg/mL
